In ChEMBL document CHEMBL4145471, “New 1,5 and 2,5-disubstituted tetrazoles-dependent activity towards surface barrier of Candida albicans” (Eur J Med Chem, 2018):

Tests used:
Candida albicans [1] = assay: Synergistic antifungal activity against Candida albicans ATCC 90028 at 5 ug/ml after 48 hrs in presence of 80 ug/ml fluconazol by checkerboard assay relative to control; type: functional
Procedure, shortened: (§1)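 Checkerboard in C. albicans ATCC 90028, inoculum prepared per CLSI M27-A3 in RPMI. Fluconazole serially diluted 80-1.25 µg/mL across the plate against the partner compound at 80-1.25 µg/mL final. Incubated 48 h at 35°C. Metabolic activity read by XTT reduction at 475 nm (660 nm reference), given as % of the untreated growth control.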

Candida albicans [2] = assay: Antifungal activity against Candida albicans ATCC 90028 at 0.125 ug/ml after 48 hrs relative to control; type: functional
Procedure, shortened: (§2)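 Planktonic broth microdilution per M27-A3 in MOPS-buffered RPMI 1640 (pH 7.0), final inoculum 1.8×10^3 cells/mL, compounds 0.0313–16 µg/mL from 1600 µg/mL stocks in ethanol or DMSO. Incubated at 35°C without agitation; OD405 read at 18 and 48 h. % inhibition was derived from test, sterility (no inoculum) and solvent growth-control wells. Amphotericin B at 0.5 µg/mL served as the 100% control.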

Candida albicans [3] = assay: Antifungal activity against Candida albicans ATCC 90028 assessed as inhibition of metabolic activity at 10 ug/ml after 48 hrs in presence of 20 ug/ml fluconazol by XTT assay relative to control; type: functional; conditions: values are per cent of control
Procedure, shortened: (§3)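 Checkerboard against strain ATCC 90028, inoculum per M27-A3: fluconazole 80-1.25 µg/mL on one axis, tetrazole 80-1.25 µg/mL on the other. Plates at 35°C for 48 h, then XTT metabolic reduction read at 475 nm (660 nm reference). Activity is the drop in mean absorbance against untreated growth control. FICs and their summed FIC index are taken at 50% reduction in metabolic activity.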

Candida albicans [4] = assay: Synergistic antifungal activity against Candida albicans ATCC 90028 at 20 ug/ml after 48 hrs in presence of 1.25 ug/ml fluconazol by checkerboard assay relative to control; type: functional; procedure, shortened: as §1
Candida albicans [5] = assay: Antifungal activity against Candida albicans ATCC 90028 assessed as metabolic activity at 1.25 ug/ml after 48 hrs in presence of 1.25 ug/ml fluconazol by XTT assay relative to control; conditions: ATCC 90028, 48 h
Candida albicans [6] = assay: Antifungal activity against Candida albicans ATCC 90028 at 2 ug/ml after 48 hrs relative to control; type: functional; procedure, shortened: as §2
Candida albicans [7] = assay: Synergistic antifungal activity against Candida albicans ATCC 90028 at 20 ug/ml after 48 hrs in presence of 2.5 ug/ml fluconazol by checkerboard assay relative to control; type: functional
Procedure, shortened: (§4)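 Checkerboard microdilution (M27-A3) on C. albicans ATCC 90028 in RPMI 1640: fluconazole (80-1.25 µg/mL) crossed with tetrazole (80-1.25 µg/mL final), incubated at 35°C for 48 h. Growth by OD405 at 18 and 48 h, endpoint taken as 100% inhibition. FIC index = sum of the two agents' FICs; <1 synergism, >1 antagonism.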

Candida albicans [8] = assay: Synergistic antifungal activity against Candida albicans ATCC 90028 at 2.5 ug/ml after 48 hrs in presence of 40 ug/ml fluconazol by checkerboard assay relative to control; type: functional; procedure, shortened: as §4
Candida albicans [9] = assay: Antifungal activity against Candida albicans ATCC 90028 after 48 hrs assessed as fluconazol MIC by XTT assay; type: functional; conditions: ATCC 90028, 48 h; procedure, shortened: as §3
Candida albicans [10] = assay: Antifungal activity against Candida albicans ATCC 90028 assessed as metabolic activity at 10 ug/ml after 48 hrs in presence of 40 ug/ml fluconazol by XTT assay relative to control
Candida albicans [11] = assay: Synergistic antifungal activity against Candida albicans ATCC 90028 at 40 ug/ml after 48 hrs in presence of 20 ug/ml fluconazol by checkerboard assay relative to control; type: functional; procedure, shortened: as §1
Candida albicans [12] = assay: Antifungal activity against Candida albicans ATCC 90028 at 4 ug/ml after 18 hrs relative to control; type: functional; procedure, shortened: as §2
Candida albicans [13] = assay: Antifungal activity against Candida albicans ATCC 90028 assessed as metabolic activity at 80 ug/ml after 48 hrs in presence of 20 ug/ml fluconazol by XTT assay relative to control
Candida albicans [14] = assay: Antifungal activity against Candida albicans ATCC 90028 assessed as metabolic activity at 80 ug/ml after 48 hrs in presence of 5 ug/ml fluconazol by XTT assay relative to control
Candida albicans [15] = assay: Synergistic antifungal activity against Candida albicans ATCC 90028 at 5 ug/ml after 48 hrs in presence of 10 ug/ml fluconazol by checkerboard assay relative to control; type: functional; procedure, shortened: as §1
Candida albicans [16] = assay: Synergistic antifungal activity against Candida albicans ATCC 90028 at 1.25 ug/ml after 48 hrs in presence of 10 ug/ml fluconazol by checkerboard assay relative to control; type: functional
Procedure, shortened: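 Checkerboard per M27-A3 against ATCC 90028: fluconazole at 80–1.25 µg/mL horizontally and partner compound at 80–1.25 µg/mL vertically, 100 µL yeast inoculum per well, 35°C for 48 h. After 48 h, metabolic activity was measured by XTT reduction at 475 nm (660 nm reference) relative to untreated growth control. FIC index is the sum of the FICs; <1 was defined as synergism and >1 as antagonism.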

Candida albicans [17] = assay: Antifungal activity against Candida albicans ATCC 90028 assessed as inhibition of metabolic activity at 2.5 ug/ml after 48 hrs in presence of 2.5 ug/ml fluconazol by XTT assay relative to control; type: functional; conditions: ATCC 90028, 48 h, values are per cent of control
Procedure, shortened: (§5)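 C. albicans ATCC 90028 in checkerboard: fluconazole serial dilutions (80-1.25 µg/mL) crossed with tetrazole (80-1.25 µg/mL final), M27-A3 inoculum in RPMI 1640, 35°C for 48 h. Metabolic activity measured by XTT reduction, read at 475 nm (660 nm reference). Activity expressed relative to untreated growth control absorbance.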

Candida albicans [18] = assay: Synergistic antifungal activity against Candida albicans ATCC 90028 at 80 ug/ml after 48 hrs in presence of 80 ug/ml fluconazol by checkerboard assay relative to control; type: functional; conditions: ATCC 90028, 48 h, read-out: GI; procedure, shortened: as §1
Candida albicans [19] = assay: Antifungal activity against Candida albicans ATCC 90028 assessed as inhibition of metabolic activity at 5 ug/ml after 48 hrs in presence of 10 ug/ml fluconazol by XTT assay relative to control; type: functional; conditions: values are per cent of control; procedure, shortened: as §3
Candida albicans [20] = assay: Antifungal activity against Candida albicans ATCC 90028 assessed as inhibition of metabolic activity at 1.25 ug/ml after 48 hrs in presence of 2.5 ug/ml fluconazol by XTT assay relative to control; type: functional; conditions: values are per cent of control; procedure, shortened: as §5
Candida albicans [21] = assay: Antifungal activity against Candida albicans ATCC 90028 assessed as inhibition of metabolic activity at 1.25 ug/ml after 48 hrs in presence of 40 ug/ml fluconazol by XTT assay relative to control; type: functional; conditions: values are per cent of control; procedure, shortened: as §3

SMILES | growth inhibition (GI) (Candida albicans [1]) [%] | Activity (Candida albicans [2]) [%] | residual activity (Candida albicans [3]) [%] | growth inhibition (GI) (Candida albicans [4]) [%] | metabolic activity at 1.25 µg/mL (Candida albicans [5]) [%] | Activity (Candida albicans [6]) [%] | growth inhibition (GI) (Candida albicans [7]) [%] | growth inhibition (GI) (Candida albicans [8]) [%] | MIC (Candida albicans [9]) [µg/mL] | Metabolic activity (Candida albicans [10]) [%] | growth inhibition (GI) (Candida albicans [11]) [%] | Activity (Candida albicans [12]) [%] | Metabolic activity (Candida albicans [13]) [%] | Metabolic activity (Candida albicans [14]) [%] | growth inhibition (GI) (Candida albicans [15]) [%] | growth inhibition (GI) (Candida albicans [16]) [%] | residual activity at 2.5 µg/mL (Candida albicans [17]) [%] | inhibition of growth at 80 µg/mL (Candida albicans [18]) [%] | residual activity (Candida albicans [19]) [%] | residual activity (Candida albicans [20]) [%] | further results
Cc1ccc(-c2nnn(CCCN3CCOCC3)n2)cc1 | 99.47 | 98.96 | 93.01 | 98.75 | 74.3 | 98.3 | 99.31 | 98.91 | 10 | 100 | 99.55 | 99.75 | 50.83 | 100 | 98.8 | 99.59 | 100 | 99.5 | 81.48 | 100 | residual activity (Candida albicans [21]): 100%
CCOC(=O)CCn1nnc(-c2ccccc2)n1 | 99.61 | 99.18 | 70.81 | 99.79 | 87 | 99.7 | 99.63 | 99.46 | 1.25 | 94.14 | 99.54 | 99.96 | 73.11 | 100 | 99.57 | 99.65 | 82.6 | 99.6 | 69.35 | 75.73 | residual activity (Candida albicans [21]): 86.85%
ClCCCn1nnnc1-c1ccccc1Cl | 99.34 | 99.43 | 87.4 | 100 | 86.4 | 99.14 | 99.25 | 99.32 | 1.25 | 100 | 99.53 | 99.62 | 70.42 | 100 | 99.66 | 99.66 | 75.8 | 99.8 | 66.6 | 71.55 | residual activity (Candida albicans [21]): 81.57%
